Measurements published in ChEMBL document CHEMBL4680124, “2-Styryl-4-aminoquinazoline derivatives as potent DNA-cleavage, p53-activation and in vivo effective anticancer agents” (Eur J Med Chem, 2020).
pIC50: −log10 of the molar value. Activity calls are given as the source filed them. The calls are words filed in the database; no cut-off is given here.

Assays:
[1] = Induction of mitochondria membrane potential loss in human MGC-803 cells assessed as increase in green fluorescence at 0.5 uM incubated 24 hrs by JC-1 probe based flow cytometry analysis (reference value: 4.67%); format: functional
MGC-803 [2] = experiment: Cell cycle arrest in human MGC-803 cells assessed as accumulation at G1 phase at 0.25 uM after 48 hrs by propidium iodide staining-based flow cytometric analysis (reference value: 46.96 %); format: functional
MGC-803 [3] = experiment: Induction of apoptosis in human MGC-803 cells assessed as necrotic cells at 1 uM measured after 24 hrs by Annexin-V/propidium iodide staining-based flow cytometric analysis (Rvb =6.05%)
MGC-803 [4] = experiment: Induction of apoptosis in human MGC-803 cells assessed as early apoptotic cells at 2.5 uM measured after 24 hrs by Annexin-V/propidium iodide staining-based flow cytometric analysis (Rvb =0.84%)
MGC-803 [5] = experiment: Induction of apoptosis in human MGC-803 cells assessed as increase in MDM2 protein expression upto 2.5 uM incubated for 24 hrs by Western blot analysis; format: functional, cell-based; details: dose microM <=2.5, time 24.0 hrs
Summary of the method: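 MGC-803 cells (2×10^6) cultured overnight, then exposed 24 h to 0.5, 1.0 or 2.5 μM, or 5.0 μM for the reference agent. Lysates were resolved by SDS-PAGE, transferred to PVDF and probed with primary antibodies. Detection used AP-linked anti-rabbit IgG and ECL. β-actin served as loading control.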

Calf thymus DNA = experiment: Binding affinity to calf thymus DNA assessed as hypochromism by measuring absorption spectra at 20 uM incubated for 5 mins by UV-Vis absorption spectrometry; format: tissue-based; details: Bos taurus
Summary of the method: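 Compound at 20 µM in Tris-HCl buffer, 25 °C, titrated with ct-DNA at [DNA]/[compound] 0 to 1.0 in steps of 0.1. Absorption spectra recorded at 295–360 nm after 5 min equilibration following each addition.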

DU-145 = experiment: Cytotoxicity against human DU145 cells expressing mutant type p53 assessed as reduction in cell viability preincubated for 48 hrs and measured after 4 hrs by MTT assay; format: functional, cell-based
Summary of the method: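 MTT assay. Cells grown in DMEM (T24, MGC-803, A549, HL-7702), RPMI-1640 (DU145) or DMEM-F12 (PC-3), each with 10% FBS. Exposed to 1.25–20 µM in medium with 1% DMSO for 48 h, then MTT for 4 h. Formazan dissolved in DMSO and read at 570 nm. Five wells per concentration; means ± SD of independent repeats.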

MGC-803 [6] = experiment: Cell cycle arrest in human MGC-803 cells assessed as accumulation at S phase at 0.5 uM after 48 hrs by propidium iodide staining-based flow cytometric analysis (reference value: 45.1 %); format: functional
PC-3 = experiment: Cytotoxicity against human PC-3 cells assessed as reduction in cell viability preincubated for 48 hrs and measured after 4 hrs by MTT assay; format: functional, cell-based
MGC-803 [7] = experiment: Induction of apoptosis in human MGC-803 cells assessed as late apoptotic cells at 2.5 uM measured after 24 hrs by Annexin-V/propidium iodide staining-based flow cytometric analysis (Rvb =0.93%)
MGC-803 [8] = experiment: Cell cycle arrest in human MGC-803 cells assessed as accumulation at G2/M phase at 0.5 uM after 48 hrs by propidium iodide staining-based flow cytometric analysis (reference value: 7.94%); format: functional

Question: For `NCCCCNc1nc(/C=C/c2ccc([N+](=O)[O-])cc2)nc2ccccc12`, which Activity [1] is on record?
Answer: 8.91%

Question: And the Activity (MGC-803 [2])?
Answer: 7.66%

Question: What about the Activity (MGC-803 [3]) of the same compound?
Answer: 2.21%

Question: And the Activity (MGC-803 [4])?
Answer: 28%

Question: What about the Activity (MGC-803 [5]) of the same compound?
Answer: Active

Question: What about the Activity (Calf thymus DNA) of the same compound?
Answer: Active

Question: And the pIC50 (DU-145)?
Answer: 5.38

Question: What about the Activity (MGC-803 [6]) of the same compound?
Answer: 25.89%

Question: And the pIC50 (PC-3)?
Answer: 5.34

Question: What about the Activity (MGC-803 [7]) of the same compound?
Answer: 55.9%

Question: What about the Activity (MGC-803 [8]) of the same compound?
Answer: 72.67%
